Our source for the Activity, Ki and inhibition values is ChEMBL document CHEMBL4196034, “Family-wide analysis of aminoacyl-sulfamoyl-3-deazaadenosine analogues as inhibitors of aminoacyl-tRNA synthetases” (Eur J Med Chem, 2018).

One assay relates to Staphylococcus aureus. The experiment in a line: Antibacterial activity against Staphylococcus aureus ATCC 65381 up to 100 uM after 18 to 24 hrs by two fold serial dilution method. Type of assay: functional, organism-based. The essentials:
(§1)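 Broth microdilution, twofold series from 100 µM down to 0.39 µM, in LB medium. MIC50 was taken as the lowest concentration giving 50% growth inhibition after 18-24 h incubation at 37.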

The test system of the next assay is Kocuria rhizophila. The assay can be described thus: Antibacterial activity against Kocuria rhizophila ATCC 9341 up to 100 uM after 18 to 24 hrs by two fold serial dilution method. It counts as functional, organism-based. To be noted: DC2201. The essentials:
as §1

Another assay concerns the target T1, Tyrosine--tRNA ligase (Escherichia coli (strain K12), UniProt P0AGJ9).
T1 sequence (P0AGJ9 whole entry): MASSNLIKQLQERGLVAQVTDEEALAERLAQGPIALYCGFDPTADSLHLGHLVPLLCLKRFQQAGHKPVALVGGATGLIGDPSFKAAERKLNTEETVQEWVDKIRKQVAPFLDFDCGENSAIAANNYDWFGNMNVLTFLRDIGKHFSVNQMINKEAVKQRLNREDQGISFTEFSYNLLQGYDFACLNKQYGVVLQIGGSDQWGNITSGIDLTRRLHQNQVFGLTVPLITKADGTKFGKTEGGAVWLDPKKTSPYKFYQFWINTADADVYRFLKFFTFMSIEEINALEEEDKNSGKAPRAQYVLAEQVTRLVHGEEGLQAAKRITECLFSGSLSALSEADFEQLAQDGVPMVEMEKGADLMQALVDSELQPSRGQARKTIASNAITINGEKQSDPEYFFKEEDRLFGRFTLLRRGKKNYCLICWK
The assay can be described thus: Inhibition of Escherichia coli BL21(DE3) Tyrosyl-tRNA synthetase assessed as reduction in tRNA aminoacylation preincubated for 10 mins with Escherichia coli tRNA and 14C-labeled tyrosine followed by ATP addition by liquid scintillation counting method. The following applies: read-out: Ki(app). The essentials:
(§2)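 Purified E. coli aaRS, expressed in Rosetta 2 (DE3) pLysS: ileRS 50 nM, tyrRS 0.5 nM, leuRS 2.5 nM, aspRS, serRS and glyRS 2 nM each. Buffer was 20 mM Tris, 100 mM KCl, 10 mM MgCl2, 5 mM β-mercaptoethanol, pH 7.5. Enzyme was preincubated 10 min at 37°C with serially diluted compound, 50 µM 14C-amino acid, 2 mg/ml tRNA and pyrophosphatase. Reaction was started with 500 µM ATP and quenched within the linear zone, then TCA-precipitated and counted. Ki app came from Greco-Hakala fits.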

In the next assay the test system is Escherichia coli. The experiment in a line: Antibacterial activity against Escherichia coli NCIB 8743 up to 100 uM after 18 to 24 hrs by two fold serial dilution method. It counts as functional, organism-based. Summed up:
as §1

For assay [1], the system named is Staphylococcus epidermidis. The assay can be described thus: Antibacterial activity against Staphylococcus epidermidis RP62A up to 100 uM after 18 to 24 hrs by two fold serial dilution method. It counts as functional, organism-based. The essentials: as §1
Assay [2] concerns the target T2, Tyrosine--tRNA ligase (Escherichia coli (strain K12)) (UniProt P0AGJ9).
T2 sequence (whole entry): T1 sequence (P0AGJ9 whole entry)
The assay can be described thus: Inhibition of Tyrosyl-tRNA synthetase in Escherichia coli K-12 BW28357 S30 extract assessed as reduction in tRNA aminoacylation at 2.5 uM preincubated for 5 mins followed by Escherichia coli tRNA and 14C-labeled tyrosine addition measured after 5 mins by liquid scintillation counting method relative to control. The essentials:
(§3)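 E. coli K-12 BW28357 cells were grown in LB to A600 0.5, washed in 20 mM Tris.HCl, 10 mM MgCl2, 100 mM KCl, pH 8.0, then sonicated in the same buffer plus 1 mM DTT. The lysate was spun at 15,000 g. Inhibitor (2.5 µM) was preincubated with extract for 5 min. Aminoacylation mix: 30 mM Tris pH 8.0, 5 g/L E. coli tRNA, 3 mM ATP, 8 mM MgCl2, 40 µM 14C-amino acid. Reaction ran at room temperature. TCA precipitation after 5 min, then scintillation counting. Activity was expressed relative to the no-compound control, average of three experiments.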

The test system of a further assay is Pseudomonas aeruginosa. The assay can be described thus: Antibacterial activity against Pseudomonas aeruginosa PAO1 up to 100 uM after 18 to 24 hrs by two fold serial dilution method. Type of assay: functional, organism-based. The essentials: as §1
Assay [3] can be described thus: Inhibition of Escherichia coli BL21(DE3) Glycine-tRNA synthetase alpha subunit/Glycine-tRNA synthetase beta subunit assessed as reduction in tRNA aminoacylation preincubated for 10 mins with Escherichia coli tRNA and 14C-labeled glycine followed by ATP addition by liquid scintillation counting method. To be noted: read-out: Ki(app). The essentials:
as §2

The subject of a further assay is Escherichia coli K-12. The experiment in a line: Inhibition of Glycyl-tRNA synthetase in Escherichia coli K-12 BW28357 S30 extract assessed as reduction in tRNA aminoacylation at 2.5 uM preincubated for 5 mins followed by Escherichia coli tRNA and 14C-labeled glycine addition measured after 5 mins by liquid scintillation counting method. Summed up:
as §3

A further assay has as its target Isoleucine--tRNA ligase (Escherichia coli K-12, UniProt P00956). The assay can be described thus: Inhibition of Escherichia coli BL21(DE3) Isoleucyl-tRNA synthetase assessed as reduction in tRNA aminoacylation preincubated for 10 mins with Escherichia coli tRNA and 14C-labeled isoleucine followed by ATP addition by liquid scintillation counting method. The following applies: read-out: Ki(app). Summed up: as §2

The target of assay [4] is Isoleucine--tRNA ligase (Escherichia coli K-12) (UniProt P00956). The experiment in a line: Inhibition of Isoleucyl-tRNA synthetase in Escherichia coli K-12 BW28357 S30 extract assessed as reduction in tRNA aminoacylation at 2.5 uM preincubated for 5 mins followed by Escherichia coli tRNA and 14C-labeled isoleucine addition measured after 5 mins by liquid scintillation counting method relative to control. The essentials:
as §3

The target of another assay is Serine--tRNA ligase (Escherichia coli (strain K12), UniProt P0A8L1). The assay can be described thus: Inhibition of Escherichia coli BL21(DE3) Seryl-tRNA synthetase assessed as reduction in tRNA aminoacylation preincubated for 10 mins with Escherichia coli tRNA and 14C-labeled serine followed by ATP addition by liquid scintillation counting method. The following applies: read-out: Ki(app). Summed up:
as §2

Assay [5] deals with Serine--tRNA ligase (Escherichia coli (strain K12)) (UniProt P0A8L1). The experiment in a line: Inhibition of Serine-tRNA synthetase in Escherichia coli K-12 BW28357 S30 extract assessed as reduction in tRNA aminoacylation at 2.5 uM preincubated for 5 mins followed by Escherichia coli tRNA and 14C-labeled serine addition measured after 5 mins by liquid scintillation counting method. Summed up:
as §3

Assay [6] has as its target Aspartate--tRNA ligase (Escherichia coli (strain K12)) (UniProt P21889). The experiment in a line: Inhibition of Aspartate-tRNA synthetase in Escherichia coli K-12 BW28357 S30 extract assessed as reduction in tRNA aminoacylation at 2.5 uM preincubated for 5 mins followed by Escherichia coli tRNA and 14C-labeled aspartic acid addition measured after 5 mins by liquid scintillation counting method. Summed up: as §3

The next assay has as its target Aspartate--tRNA ligase (Escherichia coli (strain K12), UniProt P21889). The assay can be described thus: Inhibition of Escherichia coli BL21(DE3) Aspartyl-tRNA synthetase assessed as reduction in tRNA aminoacylation preincubated for 10 mins with Escherichia coli tRNA and 14C-labeled aspartic acid followed by ATP addition by liquid scintillation counting method. The following applies: read-out: Ki(app). Summed up:
as §2

The target in another assay is Leucine--tRNA ligase (Escherichia coli (strain K12), UniProt P07813). The experiment in a line: Inhibition of Escherichia coli BL21(DE3) Leucyl-tRNA synthetase assessed as reduction in tRNA aminoacylation preincubated for 10 mins with Escherichia coli tRNA and 14C-labeled leucine followed by ATP addition by liquid scintillation counting method. To be noted: read-out: Ki(app).
Sequence of Leucine--tRNA ligase (P07813 whole entry): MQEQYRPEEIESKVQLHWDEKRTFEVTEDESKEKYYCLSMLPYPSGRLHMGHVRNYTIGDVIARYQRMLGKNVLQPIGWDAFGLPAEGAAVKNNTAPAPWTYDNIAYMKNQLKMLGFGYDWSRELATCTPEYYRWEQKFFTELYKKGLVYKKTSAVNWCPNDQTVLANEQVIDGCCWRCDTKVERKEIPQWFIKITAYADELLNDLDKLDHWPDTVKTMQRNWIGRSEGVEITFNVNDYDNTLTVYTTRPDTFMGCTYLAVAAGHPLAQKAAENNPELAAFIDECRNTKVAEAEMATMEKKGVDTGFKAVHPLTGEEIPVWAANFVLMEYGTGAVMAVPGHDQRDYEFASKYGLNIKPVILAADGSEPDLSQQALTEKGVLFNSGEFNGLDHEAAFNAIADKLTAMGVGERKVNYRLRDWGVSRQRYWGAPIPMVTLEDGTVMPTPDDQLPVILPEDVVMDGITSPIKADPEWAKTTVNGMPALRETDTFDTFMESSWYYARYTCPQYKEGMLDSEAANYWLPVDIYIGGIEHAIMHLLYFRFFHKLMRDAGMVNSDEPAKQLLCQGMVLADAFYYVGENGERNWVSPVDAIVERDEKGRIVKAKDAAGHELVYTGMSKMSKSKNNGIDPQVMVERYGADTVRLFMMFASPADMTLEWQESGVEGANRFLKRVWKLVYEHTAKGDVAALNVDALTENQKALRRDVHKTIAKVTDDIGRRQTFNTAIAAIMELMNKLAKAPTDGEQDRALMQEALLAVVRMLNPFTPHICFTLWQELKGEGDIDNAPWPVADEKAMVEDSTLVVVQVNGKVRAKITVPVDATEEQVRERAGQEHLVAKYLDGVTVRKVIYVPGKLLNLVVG

The source made the active and inactive calls. The rule behind the calls is not given here.

Sequence of Serine--tRNA ligase (Escherichia coli (strain K12)) (P0A8L1 whole entry, looked up): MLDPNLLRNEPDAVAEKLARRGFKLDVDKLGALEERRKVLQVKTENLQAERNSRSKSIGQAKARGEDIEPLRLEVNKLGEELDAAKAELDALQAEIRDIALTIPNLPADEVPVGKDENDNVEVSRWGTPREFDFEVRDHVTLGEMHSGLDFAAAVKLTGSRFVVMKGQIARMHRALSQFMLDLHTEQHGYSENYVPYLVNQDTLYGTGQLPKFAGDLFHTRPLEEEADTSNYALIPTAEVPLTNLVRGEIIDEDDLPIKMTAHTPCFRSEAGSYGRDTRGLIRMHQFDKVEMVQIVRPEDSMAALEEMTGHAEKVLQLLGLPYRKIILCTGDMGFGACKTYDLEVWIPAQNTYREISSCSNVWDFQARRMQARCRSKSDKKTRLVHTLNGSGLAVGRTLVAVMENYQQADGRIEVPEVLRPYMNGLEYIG
Sequence of Serine--tRNA ligase (P0A8L1 whole entry): as the sequence (P0A8L1 whole entry, looked up) above
Sequence of Aspartate--tRNA ligase (P21889 whole entry): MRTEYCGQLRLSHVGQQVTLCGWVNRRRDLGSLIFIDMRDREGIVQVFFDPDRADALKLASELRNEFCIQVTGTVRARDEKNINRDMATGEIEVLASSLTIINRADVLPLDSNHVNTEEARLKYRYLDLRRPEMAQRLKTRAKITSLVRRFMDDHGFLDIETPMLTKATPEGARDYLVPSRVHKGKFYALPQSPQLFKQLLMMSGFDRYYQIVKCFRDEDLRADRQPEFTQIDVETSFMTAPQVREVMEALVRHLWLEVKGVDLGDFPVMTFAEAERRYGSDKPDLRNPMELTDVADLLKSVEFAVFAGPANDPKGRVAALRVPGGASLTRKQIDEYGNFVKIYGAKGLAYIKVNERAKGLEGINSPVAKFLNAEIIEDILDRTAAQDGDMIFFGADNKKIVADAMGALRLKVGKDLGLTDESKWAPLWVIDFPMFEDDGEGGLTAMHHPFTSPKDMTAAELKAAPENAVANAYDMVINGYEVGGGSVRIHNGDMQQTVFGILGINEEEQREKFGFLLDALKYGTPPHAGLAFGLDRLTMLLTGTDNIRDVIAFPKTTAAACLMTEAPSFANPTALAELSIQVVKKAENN
Sequence of Aspartate--tRNA ligase (Escherichia coli (strain K12)) (P21889 whole entry, looked up): as the sequence (P21889 whole entry) above
Sequence of Isoleucine--tRNA ligase (P00956 whole entry): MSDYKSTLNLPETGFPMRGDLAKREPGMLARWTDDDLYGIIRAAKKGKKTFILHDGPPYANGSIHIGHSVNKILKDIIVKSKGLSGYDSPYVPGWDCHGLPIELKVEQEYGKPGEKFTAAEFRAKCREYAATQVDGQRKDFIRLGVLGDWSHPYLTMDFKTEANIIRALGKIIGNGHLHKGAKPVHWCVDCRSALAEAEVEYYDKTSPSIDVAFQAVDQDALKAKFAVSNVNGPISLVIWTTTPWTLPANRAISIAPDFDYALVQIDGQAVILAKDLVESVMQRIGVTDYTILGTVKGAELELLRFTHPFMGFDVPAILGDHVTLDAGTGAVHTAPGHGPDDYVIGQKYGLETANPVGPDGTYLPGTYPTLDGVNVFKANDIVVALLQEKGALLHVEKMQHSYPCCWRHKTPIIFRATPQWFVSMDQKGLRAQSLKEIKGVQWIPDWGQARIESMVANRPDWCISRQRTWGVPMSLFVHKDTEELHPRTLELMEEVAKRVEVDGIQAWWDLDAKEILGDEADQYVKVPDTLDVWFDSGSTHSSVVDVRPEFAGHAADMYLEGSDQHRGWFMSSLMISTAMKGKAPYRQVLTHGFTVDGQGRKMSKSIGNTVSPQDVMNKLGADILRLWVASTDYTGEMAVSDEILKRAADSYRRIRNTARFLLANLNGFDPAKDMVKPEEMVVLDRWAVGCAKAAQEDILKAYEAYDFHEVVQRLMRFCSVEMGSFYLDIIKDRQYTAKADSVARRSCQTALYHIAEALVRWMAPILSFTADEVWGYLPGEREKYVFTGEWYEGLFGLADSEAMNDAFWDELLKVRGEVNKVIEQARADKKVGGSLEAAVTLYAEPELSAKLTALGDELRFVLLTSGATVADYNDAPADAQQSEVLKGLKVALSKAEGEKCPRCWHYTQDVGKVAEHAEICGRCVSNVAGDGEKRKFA
Sequence of Isoleucine--tRNA ligase (Escherichia coli K-12) (P00956 whole entry): as above

In general, inhibition refers to how much of the control response was suppressed. As to `Nc1ncnc2c1ncn2[C@@H]1O[C@H](COS(=O)(=O)NC(=O)[C@@H](N)Cc2ccc(O)cc2)[C@@H](O)[C@H]1O`, the result (in the assay with Staphylococcus aureus; in the assay on Kocuria rhizophila; with Escherichia coli; in assay [1]; with Pseudomonas aeruginosa) was inactive. In addition, the Ki at Tyrosine--tRNA ligase stood at 2.93 nM. Also, the inhibition entry in assay [2] was “Active”.
Take `NCC(=O)NS(=O)(=O)OC[C@H]1O[C@@H](n2cnc3c(N)nccc32)[C@H](O)[C@@H]1O`: the outcome (in the assay with Staphylococcus aureus; in the assay on Kocuria rhizophila; with Escherichia coli; in assay [1]; in the assay with Pseudomonas aeruginosa) was inactive. For the same compound, the Ki in [3] is more than 2000 nM. The inhibition entry in the assay on Escherichia coli K-12 is “inactive”.
Turning to `CC[C@H](C)[C@H](N)C(=O)NS(=O)(=O)OC[C@H]1O[C@@H](n2cnc3c(N)nccc32)[C@H](O)[C@@H]1O`, the outcome (with Staphylococcus aureus; in the assay on Kocuria rhizophila; in the assay on Escherichia coli; in assay [1]; in the assay on Pseudomonas aeruginosa) was inactive. The Ki at Isoleucine--tRNA ligase is 213 nM. For the same compound, the inhibition in assay [4] lay in the range of 40 to 50%.
In the case of `Nc1nccc2c1ncn2[C@@H]1O[C@H](COS(=O)(=O)NC(=O)[C@@H](N)CO)[C@@H](O)[C@H]1O`, the outcome (with Staphylococcus aureus; in the assay with Kocuria rhizophila; in the assay with Escherichia coli; in [1]; with Pseudomonas aeruginosa) was inactive. Further, at Serine--tRNA ligase, the Ki was 523 nM. Besides, the inhibition entry in [5] was “inactive”.
Turning to `Nc1nccc2c1ncn2[C@@H]1O[C@H](COS(=O)(=O)NC(=O)[C@@H](N)CC(=O)O)[C@@H](O)[C@H]1O`, the result (in the assay on Staphylococcus aureus; in the assay on Kocuria rhizophila; in the assay on Escherichia coli; in [1]; in the assay on Pseudomonas aeruginosa) was inactive. The inhibition result in assay [6] is “inactive”. Also, the Ki on Aspartate--tRNA ligase was 25.3 nM.
With `Nc1ncnc2c1ncn2[C@@H]1O[C@H](COS(=O)(=O)NC(=O)[C@@H](N)CO)[C@@H](O)[C@H]1O`, the outcome (in the assay with Staphylococcus aureus; in the assay with Kocuria rhizophila; in the assay with Escherichia coli; in assay [1]; with Pseudomonas aeruginosa) was inactive. Also, the Ki on Serine--tRNA ligase amounted to 0.18 nM. The inhibition result in [5] is “Active”.
For the compound `CC(C)C[C@H](N)C(=O)NS(=O)(=O)OC[C@H]1O[C@@H](n2cnc3c(N)nccc32)[C@H](O)[C@@H]1O`, the result (in the assay with Staphylococcus aureus; with Kocuria rhizophila; with Escherichia coli; in assay [1]; in the assay on Pseudomonas aeruginosa) was inactive. Moreover, on Leucine--tRNA ligase, the Ki is 0.654 nM.
With `CC[C@H](C)[C@H](N)C(=O)NS(=O)(=O)OC[C@H]1O[C@@H](n2cnc3c(N)ncnc32)[C@H](O)[C@@H]1O`, the outcome (in the assay with Staphylococcus aureus; with Kocuria rhizophila; with Escherichia coli; in assay [1]; with Pseudomonas aeruginosa) was inactive. For the same compound, the Ki on Isoleucine--tRNA ligase was 1.92 nM. Also, in assay [4], the inhibition result is “Active”.
Turning to `NCC(=O)NS(=O)(=O)OC[C@H]1O[C@@H](n2cnc3c(N)ncnc32)[C@H](O)[C@@H]1O`, the result (in the assay on Staphylococcus aureus; in the assay with Kocuria rhizophila; in the assay with Escherichia coli; in assay [1]; in the assay on Pseudomonas aeruginosa) was inactive. Also, the Ki in [3] was found to be 148 nM. The inhibition entry in the assay with Escherichia coli K-12 is “Active”.
As for `Nc1nccc2c1ncn2[C@@H]1O[C@H](COS(=O)(=O)NC(=O)[C@@H](N)Cc2ccc(O)cc2)[C@@H](O)[C@H]1O`, the outcome (in the assay on Staphylococcus aureus; with Kocuria rhizophila; in the assay on Escherichia coli; in assay [1]; in the assay on Pseudomonas aeruginosa) was inactive. Further, at Tyrosine--tRNA ligase, the Ki is 29.9 nM. Moreover, the inhibition in [2] is 40 to 50%.
Regarding `CC(C)C[C@H](N)C(=O)NS(=O)(=O)OC[C@H]1O[C@@H](n2cnc3c(N)ncnc32)[C@H](O)[C@@H]1O`, the result (with Staphylococcus aureus; in the assay on Kocuria rhizophila; in the assay on Escherichia coli; in assay [1]; in the assay on Pseudomonas aeruginosa) was inactive.
With `Nc1ncnc2c1ncn2[C@@H]1O[C@H](COS(=O)(=O)NC(=O)[C@@H](N)CC(=O)O)[C@@H](O)[C@H]1O`, the outcome (with Staphylococcus aureus; with Kocuria rhizophila; in the assay on Escherichia coli; in assay [1]; in the assay with Pseudomonas aeruginosa) was inactive. Besides, the inhibition result in assay [6] is “Active”. Besides, the Ki at Aspartate--tRNA ligase came to 0.052 nM.
